SENP1 inh: SENP1 (human) catalytic domain inhibition | inhibition, % at 10 µM | Q9P0U3 | recombinant SENP1 catalytic domain, CyPet-SUMO1-YPet FRET cleavage | hit rate 0.21% among 360,000 | AID 624204;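 active means inhibition at least 30% at 10 µM, raw YFP signal under a set limit, fluorescence ratio 0.5 to 1.5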;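 further: 0% = enzyme with DMSO and 100% = no enzyme wells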
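Assay system: hSENP1 catalytic domain, recombinant. Amount: SENP1 enzyme, 20 pM final. Schedule: 50 min reaction, RT, dark. Technique: FRET, CFP and YFP emission. Control set: no-enzyme wells low, DMSO-plus-enzyme wells high control.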
HNF4A DNA FP: change in binding of human HNF4 alpha to DNA | P41235 | HNF4a-FITC DNA binding, fluorescence polarization, 1 h | activity change, % at 10 µM | hit rate 0.3% among 360,000 | AID 1224865; in the data active means activity change above about 30%, passing the limit was not always enough
Target sequence (P41235 whole entry, looked up): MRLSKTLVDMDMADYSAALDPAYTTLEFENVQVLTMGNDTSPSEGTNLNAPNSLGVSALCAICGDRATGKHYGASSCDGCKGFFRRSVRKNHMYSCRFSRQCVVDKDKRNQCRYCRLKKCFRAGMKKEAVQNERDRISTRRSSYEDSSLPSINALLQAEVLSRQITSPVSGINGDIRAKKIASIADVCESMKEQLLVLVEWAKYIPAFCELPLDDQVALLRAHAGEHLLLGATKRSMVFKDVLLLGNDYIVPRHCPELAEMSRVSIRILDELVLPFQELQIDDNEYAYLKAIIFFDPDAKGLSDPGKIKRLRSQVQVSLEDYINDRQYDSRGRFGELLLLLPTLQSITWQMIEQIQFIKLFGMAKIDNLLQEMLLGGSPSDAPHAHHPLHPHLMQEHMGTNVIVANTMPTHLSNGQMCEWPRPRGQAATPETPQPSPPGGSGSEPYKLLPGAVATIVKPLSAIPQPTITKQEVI
Pemphigus Ab inh: human desmoglein-3 autoantibody binding inhibition; P32926; DSG3-coupled beads, scFv-anti-DSG3-GFP binding, flow cytometry; active compounds read low; binding (percent of control), % at 10 µM; hit rate 0.48% among 310,000;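 active means binding more than 3 SD below its plate's average and above zero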;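 further: hits lower antibody fragment binding to DSG3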
Myeloid diff 2: promotes myeloid progenitor differentiation; ER-HoxA9 myeloid progenitors, lysozyme-GFP differentiation, flow cytometry; calls only at 10 µM; hit rate 1% among 360,000;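 active means normalized GFP-positive differentiation at or above the plate's own cutoff, the solvent-only control mean plus 3 SD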;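 further: cells exposed to compound for four days before flow analysis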
Granule exo inh: lytic granule exocytosis inhibition; TALL-104 LAMP-1 surface exposure, flow cytometry; cells stimulated with thapsigargin and PMA; inhibition, % at 10 µM; hit rate 0.66% among 360,000; AID 651702;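 active means inhibition above about 55%, limit read from the data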
H9c2 protect: myocardial damage modulation in H9c2 cells. H9c2 cardiomyocytes, H2O2 injury protection, ATPLite, 2 h. protection from H2O2 cell death, % at 20 µM. hit rate 0.63% among 360,000;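 active means compounds giving at least 50% protection of heart cells from peroxide-induced death in the single-dose screen, raw or plate-pattern-corrected value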;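 further: 0% = DMSO wells with peroxide and 100% = DMSO wells without peroxide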
SENP1 conf: confirmation of human SENP1 SUMO protease inhibitors. shares compounds with SENP1 inh. recombinant SENP1, CyPet-SUMO1-YPet FRET cleavage. inhibition, % at 10 µM. hit rate 34% among 520; in the data active means inhibition mostly above about 35%, no sharp cut-off; inactive means mostly below about 32%;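 further: 0% = enzyme with DMSO and 100% = no enzyme control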
SENP1 kin conf: confirmation of human SENP1 SUMO protease inhibitors, kinetic. AID 651690. recombinant SENP1, CyPet-SUMO1-YPet FRET kinetic cleavage. hit rate 26% among 520. inhibition, % at 10 µM. shares compounds with SENP1 inh; in the data active means inhibition mostly above about 32%, no sharp cut-off; inactive means mostly below about 29%;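 further: 0% = DMSO with enzyme and 100% = no enzyme substrate only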
The depositor's hits bear a star; i = inactive; u = inconclusive; x = no result shown; + = active, no number; ! = not active in a repeat. Shown are actives, neighbours in structure and some others; about 3% of the full set was active somewhere.

SMILES	SENP1 inh	HNF4A DNA FP	Pemphigus Ab inh	Myeloid diff 2	Granule exo inh	H9c2 protect	SENP1 conf	SENP1 kin conf
O=[N+]([O-])c1ccc(C=NNc2ccc(S(=O)(=O)O)cc2)cc1	73*	3	91	i	19	0	29	16
Clc1cc2c(nn1)Nc1ccccc1S2	31*	-4	115	i	1	-4	15	12
Cc1nc2ccc(S(=O)(=O)N(C)CC(=O)NCc3ccc(N(C)C)cc3)cc2s1	56*	20	x	i	9	2	15	15
COc1ccccc1C(=O)NCCC(=O)NCCOc1ccc(C)cc1	0	-2	98	i	-6	2	x	x
Cc1cc(C)cc(NC(=O)CCn2c(=S)[nH]c3ccccc3c2=O)c1	2	2	x	i	-1	2	x	x
COc1cccc(C2CC(C(F)(F)F)n3nc(C(=O)Nc4c(C)n(C)n(-c5ccccc5)c4=O)cc3N2)c1 (centres undefined)	27*	2	121	i	-3	-9	13	7
CC(c1ccccc1)C(NC(=O)OCC1c2ccccc2-c2ccccc21)C(=O)O (centres undefined)	1	2	107	i	0	6	x	x
CCOC(=O)c1c(C#N)c(SCC(=O)Nc2ccc(OC)cc2)nc2c1CN(CC)CC2	40*	-3	101	i	-8	5	20	11
CCN1/C(=C\C=C2\C(=O)N(c3ccccc3)C(=S)N2C)Sc2ccccc21	35*	8	90	x	0	1	-3	0
Cc1ccc(-n2cc(-c3ccc([N+](=O)[O-])cc3)[nH]c2=S)c(C)c1	63*	2	104	i	-1	2	42*	33*
O=C1Nc2ccccc2Oc2cc([N+](=O)[O-])cc(Oc3ccccc3)c21	59*	17	177	+	3	-18	16	8
CCOc1ccc(N2C(=O)C(Cl)=C(Nc3ccccc3O)C2=O)cc1	36*	9	121	i	-6	-8	28	14
O=C(O)c1cccc(-c2ccc(/C=N/Nc3ccc([N+](=O)[O-])cc3)o2)c1	-49	124	94	i	13	4	x	x
Brc1ccc(-c2nc3ncccn3c2Nc2ccc3c(c2)OCCO3)o1	35*	-1	82	i	1	7	9	3
O=C(CNC(=O)c1ccccc1)N=Nc1c(O)[nH]c2ccc(Br)cc12	5	0	104	i	-2	10	x	x
O=C(c1ccccc1[N+](=O)[O-])n1cnc2ccccc21	1	1	87	i	-1	-2	x	x
Nc1cc2c([N+](=O)[O-])cccc2o1	63*	11	x	i	1	2	31	17
O=C(CSc1nc2cc(Cl)ccc2s1)Nc1cccc(S(=O)(=O)N2CCOCC2)c1	1	5	128	i	-3	-5	x	x
COc1ccc(-c2c(Sc3ccccc3)c3cc(-c4ccc(OC)c(F)c4)ccc3n2C)cc1	30*	10	x	i	0	x	-35	4
COc1cc(S(=O)(=O)Nc2ccc3nc(C)sc3c2)ccc1NC(C)=O	36*	13	116	i	1	-11	20	16
O=CNc1ccc2c(c1)Cc1cc([N+](=O)[O-])ccc1-2	48*	-2	96	u	-19	-8	27	20
CN1C[C@H](C(=O)N[C@]2(C)O[C@@]3(O)[C@@H]4CCCN4C(=O)[C@H](Cc4ccccc4)N3C2=O)CC2c3cccc4[nH]cc(c34)C[C@H]21 (some centres undefined)	34*!	5	112	i	8	2	-6	-2
Cc1noc(NS(=O)(=O)c2ccc(N/C=C\C(=O)c3ccc(Br)cc3)cc2)c1C	-54	3	99	i	49	-6	x	x
